Published values collected from several papers.
Each line is one published result; the experiments were not run side by side.
Target: Serine/threonine-protein kinase pim-1 (PIM1, Homo sapiens, UniProt P11309)

| Compound | effect on | method | concentration | remaining binding [%] |
| --- | --- | --- | --- | --- |
| Nc1ncc2c(n1)-c1c([nH]c3ccc(C#CC4CC4)cc13)CCCC2 | binding | competition with immobilised ligand | 1 µM | 73 |
| C[C@@H]1CN(c2ccc3ncc(-c4ccc5[nH]nc(C6CC6)c5c4)n3n2)C[C@H](C)O1 | binding | competition with immobilised ligand | 0.5 µM | 19 |
| CC(=O)C1=C(C)N(c2cccc(C(F)(F)F)c2)C(=O)N[C@@H]1c1ccc(C#N)nc1 | cell-free assay | competition with immobilised ligand | 1 µM | 100 |
| N[C@H]1CCN(c2nccc(-c3cnn4ncccc34)n2)C1 | binding |  | 1 µM | 99 |
| Cc1cc(-n2nc(Cc3cc(F)cc(C(F)(F)F)c3)nc2C)ccc1C(N)=O | cell-free assay | competition with immobilised ligand | 1 µM | 100 |
| CC1CCCN1c1nccc(-c2cnn3ncccc23)n1 (centres unmarked) | binding |  | 1 µM | 100 |
| C[C@H](c1ccc(F)cc1)N(Cc1cccc(C(=O)O)c1)C(=O)c1cnc2ccccc2c1 | cell-free assay | competition with immobilised ligand | 1 µM | 100 |
| C[C@@H]1CCN(c2nccc(-c3cnn4ncccc34)n2)C1 | binding |  | 1 µM | 84 |
| COc1cnc(Nc2cccc(S(N)(=O)=O)c2)nc1N1CCN(c2ccccc2)C(=O)C1 | binding | competition with immobilised ligand | 1 µM | 100 |
| O=C(NC[C@@H]1[C@H]2CN(C(=O)OCc3cc(C(F)(F)F)cc(C(F)(F)F)c3)C[C@@H]12)c1ccc2[nH]nnc2c1 | cell-free assay | competition with immobilised ligand | 1 µM | 98 |
| O=C(c1ccc(Nc2ncc(Cl)c(-c3cc4ccccc4s3)n2)cc1)N1CCC(N2CCCC2)CC1 | binding | competition with immobilised ligand | 1 µM | 84 |
| CN(C)c1ncc(F)c(-c2cnn3ncccc23)n1 | binding |  | 1 µM | 82 |
| C=CC(=O)N1CCC(C(=O)NCC(=O)N2CCN(c3nc(-c4cnc(N)nc4C(F)F)nc(N4CCOCC4)n3)CC2)CC1 | binding | competition with immobilised ligand | 1 µM | 95 |
| O=C(NCCCN1CCOCC1)c1ccc(Nc2ncc(Cl)c(-c3ccc(Cl)s3)n2)cc1 | binding | competition with immobilised ligand | 1 µM | 100 |
| CN(C)c1nccc(-c2cnc3ncccn23)n1 | binding |  | 1 µM | 82 |
| Cc1cc(NC(=O)c2cccc(S(F)(F)(F)(F)F)c2)cc(-n2ccn3nc(-c4cccnc4)cc23)c1 | cell-free assay | competition with immobilised ligand | 1 µM | 95.6 |
| COc1ccnn2ncc(-c3ccnc(N(C)C)n3)c12 | binding |  | 1 µM | 74 |
| FC(F)(F)Oc1cccc(-c2cnc3ccc(-c4ccncc4)nn23)c1 | cell-free assay | competition with immobilised ligand | 5 µM | 23 |
| FC(F)(F)c1ccc2c(c1)nc(-c1cccnc1)n2C1CC1 | cell-free assay | competition with immobilised ligand | 1 µM | 94 |
| C[C@@H](c1ccc(-n2cnc3c(N)ncnc32)cc1)N1CCc2nn(C)c(Cc3ccccc3)c2C1=O | binding | competition with immobilised ligand | 0.1 µM | 97 |
| CNC(=O)Nc1ccc2c(c1)CC[C@@]21OC(=O)N(CC(=O)N(Cc2ccc(F)cc2)[C@@H](C)C(F)(F)F)C1=O | cell-free assay | competition with immobilised ligand | 1 µM | 100 |
| CN(c1nccc(-c2cnn3ncccc23)n1)C1CC1 | binding |  | 1 µM | 100 |
| N#Cc1ccccc1CSc1nnc2c(n1)[nH]c1ccccc12 | binding | competition with immobilised ligand | 10 µM | 90 |
| O=C(O)c1cc(-c2ccc(C3CCNCC3)cc2)c2ccc(-c3ccc(C(F)(F)F)cc3)cc2c1 | cell-free assay | competition with immobilised ligand | 1 µM | 100 |
| O=C(NCCCN1CCOCC1)c1ccc(Nc2nccc(-c3cc4ccccc4s3)n2)cc1 | binding | competition with immobilised ligand | 1 µM | 85 |
| O=C(Nc1c[nH]nc1C(=O)NC1CCNCC1)c1cc(F)cc(F)c1 | binding | competition with immobilised ligand | 1 µM | 100 |
